Calls of active or inactive are those of the source. The rule behind the calls is not given here.

The values below come from ChEMBL document CHEMBL1133176, “3-Aryl-[1,2,4]triazino[4,3-a]benzimidazol-4(10H)-ones: tricyclic heteroaromatic derivatives as a new class of benzodiazepine receptor ligands” (J Med Chem, 2000).

The target in test [1] is T1, GABA-A receptor; anion channel (Bos taurus) (UniProt P10063+P08220+P20237+P08219+P10064+P22300). Description: Inhibition of […] [3H]- Ro.15-1788 binding to benzodiazepine receptors in bovine brain membrane. In kind it is cell membranes.
The test system of test [2] is Mus musculus. Nature of the test: Antagonism of Diazepam (2.5 mg/kg, ip) anticonvulsant effect in mice treated with PTZ (80 mg/kg, sc). The format is functional. A digest of the protocol:
(§1)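 Mice; anticonvulsant value is the dose protecting 50% of animals from convulsions caused by PTZ 80 mg/kg sc; diazepam antagonism measured as dose reversing the anticonvulsant effect of diazepam 2.5 mg/kg ip in mice given PTZ 80 mg/kg sc. Top test dose 250 mg/kg; means of at least three determinations (≤20% between-experiment difference).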

Test [3] deals with Mus musculus. Description: Proconvulsant action measured as the dose required to induce convulsions in 50% of mice that had been previously given a subconvulsant dose of PTZ (40 mg/kg, sc). The format is functional. The procedure, abridged:
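Proconvulsant test in mice pretreated with subconvulsant PTZ 40 mg/kg sc; value is the dose inducing convulsions in 50% of animals. Highest test dose 250 mg/kg; means of at least three determinations, ≤20% difference between experiments.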

Test [4] deals with Mus musculus. Nature of the test: Dose required to antagonise the convulsant action of PTZ (80 mg/kg, sc) in 50% mice; No effect at a highest dose of 30 mg/kg. In kind it is functional, organism-based. On the set-up: dose 30 mg/kg.
The target of test [5] is T1, GABA-A receptor; anion channel (Bos taurus). Nature of the test: Relative binding to GABA-A receptor in the presence and absence of GABA (GABA shift), Ki(-GABA)/Ki(+GABA). The format is protein-complex assay. A digest of the protocol:
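Bovine brain membranes, frozen-thawed and washed in 50 mM Tris-citrate pH 7.4, used for displacement of radiolabeled antagonist [3H]Ro 15-1788. Ki reported as mean ± SEM of three determinations. GABA ratio taken as Ki without GABA divided by Ki with GABA.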

The target is the same in test [6]. Nature of the test: (§2) Inhibition of [35S]-TBPS binding to GABA-A central Benzodiazepine Receptor of bovine cerebral cortex membranes. On the set-up: concentration or dose not given beside the values. In kind it is tissue-based. To be noted: concentration not given here. A digest of the protocol: (§3)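 [35S]TBPS binding run in the presence of GABA with compounds at 0.5 μM, on bovine brain membranes washed in Tris-citrate pH 7.4. […] Mean ± SE of three separate experiments.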

Test [7] concerns the target GABA-A receptor; anion channel. Description: Displacement of [3H]- Ro.15-1788 from GABA-A central Benzodiazepine receptor (BzR) of Bovine cerebral cortex membrane. The format is tissue-based, Bos taurus.
Test [8] deals with Mus musculus. Description: Antagonism of Diazepam (2.5 mg/kg, ip) anticonvulsant effect in mice treated with PTZ (80 mg/kg, sc), No effect to 250 mg/kg dose. In kind it is functional, organism-based. On the set-up: dose 250 mg/kg. The procedure, abridged:
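Mice received diazepam 2.5 mg/kg ip plus convulsant PTZ 80 mg/kg sc. The dose of test compound that antagonizes the anticonvulsant effect of diazepam was determined, with a highest dose of 250 mg/kg. Values are means of at least three determinations.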

Test [9] has as its system Mus musculus. Description: Proconvulsant action measured as the dose required to induce convulsions in 50% of mice that had been previously given a subconvulsant dose of PTZ (40 mg/kg, sc); No effect at a hieghst dose of 250 mg/kg. The format is functional, organism-based. On the set-up: dose 250 mg/kg. A digest of the protocol: (§4)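 Mice pretreated with a subconvulsant PTZ dose of 40 mg/kg sc. The dose inducing convulsions in 50% of animals was determined, with compounds tested up to 250 mg/kg. Values are means of at least three determinations, with ≤20% variation between experiments.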

Test [10] has as its system Mus musculus. Description: Dose required to antagonise the convulsant action of PTZ (80 mg/kg, sc) in 50% mice; No effect at a highest dose of 250 mg/kg. In kind it is functional, organism-based. On the set-up: dose 250 mg/kg.
The subject of test [11] is Mus musculus. Description: Proconvulsant action measured as the dose required to induce convulsions in 50% of mice that had been previously given a subconvulsant dose of PTZ (40 mg/kg, sc); No effect at a highest dose of 100 mg/kg. On the set-up: dose 100 mg/kg. In kind it is functional, organism-based.
The subject of test [12] is Mus musculus. Description: Dose required to antagonise the convulsant action of PTZ (80 mg/kg, sc) in 50% mice; No effect at a highest dose of 100 mg/kg. In kind it is functional, organism-based. On the set-up: dose 100 mg/kg.
The test system of test [13] is Mus musculus. Nature of the test: Proconvulsant action measured as the dose required to induce convulsions in 50% of mice that had been previously given a subconvulsant dose of PTZ (40 mg/kg, sc); No effect at a highest dose of 250 mg/kg. In kind it is functional, organism-based. On the set-up: dose 250 mg/kg. A digest of the protocol:
as §4

Test [14] has as its system Mus musculus. Nature of the test: Dose required by the compound in vivo to antagonise the convulsant action of PTZ (80 mg/kg, sc) in 50 % mice. The format is functional. The procedure, abridged: as §1
The target in test [15] is T1, GABA-A receptor; anion channel (Bos taurus). Described as §2. In kind it is tissue-based. The conditions noted are these: concentration not given here. The procedure, abridged:
as §3

For `Cc1nnc2nc3ccccc3n2c1O`, in test [1], the inhibition came out at 26%.

As to `COC(=O)c1cc2c(cn1)[nH]c1ccccc12` [BETA-CCM], in test [2], the Diazepam antagonism worked out at 0.02. The compound also returned a Proconvulsant action in [3] of 19.4. In addition, the NE result in test [4] was “inactive”.

Regarding `Oc1c(-c2ccco2)nnc2nc3ccccc3n12`, in test [5], the GABA ratio was determined as 0.98. The values for the inhibition in test [6] and in [1] were 25% and 93%, respectively. Affinity in test [7] was put at a Ki of 56 nM.

As to `Cc1ccc(-c2nnc3nc4ccccc4n3c2O)s1`, in test [5], the GABA ratio is 0.96. Further, in test [7], the Ki amounted to 115 nM. Also, the inhibition in test [1] is 83%.

`Cn1c2ccccc2n2c(=O)c(-c3cccs3)nnc12` gave an inhibition in test [1] of 63%.

As to `Oc1ccc(-c2nnc3nc4ccccc4n3c2O)cc1O`, the GABA ratio in test [5] was 1.2. The inhibition constant (Ki) in [7] was found to be 170 nM. The same compound came in with an inhibition in test [1] of 99%.

On to `Oc1cnnc2nc3ccccc3n12`, for which the inhibition in test [1] amounted to 11%.

Regarding `COc1ccc(-c2nnc3nc4ccccc4n3c2O)cc1OC`, the inhibition in [1] was found to be 17%.

In turn, `Cn1c2ccccc2n2c(=O)c(-c3ccc(Cl)cc3)nnc12` came in with an inhibition in [1] of 30%.

Consider `COc1ccc(-c2nnc3nc4ccccc4n3c2O)cc1`, for which, in [5], the GABA ratio was 1.25. Besides, the NE entry in test [8], in test [9] and in [10] was “inactive” throughout. Further, the values for the inhibition in [6] and in [1] were 5% and 89%, respectively. The Ki in test [7] amounted to 44 nM.

Compound `Cn1c2ccccc2n2c(=O)c(-c3ccco3)nnc12` returned an inhibition in test [1] of 68%.

For `COc1ccc(-c2nnc3n(C)c4ccccc4n3c2=O)cc1`, the inhibition in [1] turned out to be 53%.

In the case of `Cc1ccc(-c2nnc3nc4ccccc4n3c2O)cc1`, in test [1], the inhibition turned out to be 56%.

In turn, `CCOC(=O)c1ncn2c1CN(C)C(=O)c1cc(F)ccc1-2` [FLUMAZENIL] registered a Diazepam antagonism in test [2] of 0.3. The GABA ratio in [5] came out at 0.9. The NE result in test [11] and in test [12] was “inactive” each time. Moreover, the inhibition in [6] amounted to 15%. In addition, the affinity in [7], expressed as Ki, was 0.09 nM.

As to `Oc1c(-c2ccccc2)nnc2nc3ccccc3n12`, in test [5], the GABA ratio worked out at 1.2. Besides, the NE result in [8], in test [10] and in [13] was “inactive” in each case. The inhibition in [6] worked out at 35%; in [1], 97%. Besides, the Ki in test [7] came out at 53 nM.

As for `CN1C(=O)CN=C(c2ccccc2)c2cc(Cl)ccc21` [DIAZEPAM], the ED50 in test [14] was found to be 0.4 mg/kg.

For the compound `Oc1c(-c2ccsc2)nnc2nc3ccccc3n12`, the GABA ratio in test [5] was 1.2. The compound further gave a Ki in [7] of 107 nM. For the same compound, the inhibition in [1] stood at 85%.

`Oc1ccc(-c2nnc3nc4ccccc4n3c2O)cc1`: the GABA ratio in test [5] came to 0.87. In addition, the inhibition in [6] came out at 15%; in [1] it was 99%. The compound also gave a Ki in test [7] of 74 nM.

Take `Oc1c(-c2cccs2)nnc2nc3ccccc3n12`: in [5], the GABA ratio was determined as 0.97. Besides, the inhibition was 28% in [15] and 99% in test [1]. Also, the NE result in [8], in test [10] and in [13] was “inactive” in each case. The same compound showed a Ki in test [7] of 13 nM.

`Cn1c2ccccc2n2c(=O)c(-c3ccccc3)nnc12`: the GABA ratio in [5] stood at 1.7. Moreover, in [14], the 50% effect level (ED50) was put at a dose of 60 mg/kg. The NE result in test [8] and in test [13] was “inactive” each time. Moreover, the results for the inhibition in test [6] and in test [1] were 66% and 92%, respectively. The same compound registered a Ki in test [7] of 860 nM.

For `Oc1c(-c2ccc(Cl)cc2)nnc2nc3ccccc3n12`, in test [1], the inhibition worked out at 34%.

The compound `O=C1CN=C(c2ccccc2Cl)c2cc([N+](=O)[O-])ccc2N1` registered an inhibition in test [6] of 100%.
